Source: ChEMBL document CHEMBL2429802, “Cytotoxic oxepinochromenone and flavonoids from the flower buds of Rosa rugosa” (J Nat Prod, 2013)

How the values were obtained:
Type in all cases: functional, cell-based
A549 = test: Cytotoxicity against human A549 cells assessed as growth inhibition after 72 hrs by MTT assay; conditions: A549, 72 h
Procedure, shortened: (§1)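 2500 cells per well seeded in MEM medium and incubated 24 h. Medium then replaced with fresh medium containing compound at 100 to 1.5625 μM (six 2-fold dilutions). OD595 read after MTT on control wells at 0 and 72 h and on treated wells at 72 h. IC50 taken as the concentration inhibiting 50% of cell growth. Paclitaxel served as positive control.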

PC-3 = test: Cytotoxicity against human PC3 cells assessed as growth inhibition after 72 hrs by MTT assay; conditions: PC-3, 72 h; procedure, shortened: as §1
NB-4 = test: Cytotoxicity against human NB4 cells assessed as growth inhibition after 72 hrs by MTT assay; conditions: NB-4, 72 h; procedure, shortened: as §1
[1] = Cytotoxicity against human SH-SY5Y cells assessed as growth inhibition after 72 hrs by MTT assay; procedure, shortened: as §1
MCF7 = test: Cytotoxicity against human MCF7 cells assessed as growth inhibition after 72 hrs by MTT assay; conditions: MCF7, 72 h; procedure, shortened: as §1

| Compound | IC50 (A549) [µM] | IC50 (PC-3) [µM] | IC50 (NB-4) [µM] | IC50 [1] [µM] | IC50 (MCF7) [µM] |
| --- | --- | --- | --- | --- | --- |
| COc1ccc2c(c1CCO)O[C@@H](c1ccc(O)cc1O)CC2 | > 10 | > 10 | > 10 | > 10 | > 10 |
| COc1cc2c(=O)cc(-c3ccc(O)c(O)c3)oc2c(C(C)=O)c1OC | 1.2 | 8.4 | 3.6 | 4.3 | 2.8 |
| COC(=O)c1cc(O)cc2oc(-c3ccc(OC)cc3)cc(=O)c12 | 6.7 | 4.8 | 2.2 | 2.5 | 2.3 |
| O=C(OC[C@H]1O[C@@H](Oc2c(-c3ccc(O)cc3)oc3cc(O)cc(O)c3c2=O)[C@H](O)[C@@H](O)[C@@H]1O)c1ccc(O)cc1 | > 10 | > 10 | 4.7 | 8.2 | 7.3 |
| COc1cc2c(cc1OC)[C@@H](O)[C@H](c1ccc(O)cc1)CO2 | > 10 | > 10 | > 10 | > 10 | > 10 |
| COc1ccc([C@@H]2COc3cc(OC)c(O)cc3[C@H]2O)cc1 | > 10 | > 10 | > 10 | > 10 | > 10 |
| COc1c(O)ccc(C/C=C/c2ccc3c(c2)OCO3)c1OC | > 10 | > 10 | > 10 | > 10 | > 10 |
| COc1cc(/C=C/Cc2ccc(O)c(OC)c2OC)cc2c1OCO2 | > 10 | > 10 | > 10 | > 10 | > 10 |
| COC(=O)[C@@]1(O)c2c(oc(-c3ccc(O)cc3)cc2=O)OC=C[C@@H]1O | 7.2 | 6.8 | > 10 | > 10 | > 10 |
| CC(=O)O[C@H]1C(=O)[C@@]2(C)[C@H]([C@H](OC(=O)c3ccccc3)[C@]3(O)C[C@H](OC(=O)[C@H](O)[C@@H](NC(=O)c4ccccc4)c4ccccc4)C(C)=C1C3(C)C)[C@]1(OC(C)=O)CO[C@@H]1C[C@@H]2O [PACLITAXEL] | – | – | – | 0.2 | – |
